In paper PMC8049015 (Journal of Clinical Pharmacology, 2020):
Like-named read-outs stand apart in the source and are kept apart here. Marks after values point to notes of the source that are not given here. Each block holds one molecule with its values, some of them ahead of it.

Columns and labels:
[1] = test system: subjects with moderate to severe atopic dermatitis; experiment: Exposure‐response logistic regression models; type: in vivo, human; conditions: logit scale; week 16, NRI; estimate
Method in brief: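 Week-16 EASI-75, EASI-90 and IGA 0/1 responses from 167 phase 2b adults were each fitted by logistic regression with an Emax link, with estimates on the logit scale. The exposure was individual steady-state Cavg from empirical Bayesian population-PK parameters. Drug effect was tested by likelihood ratio at P < .01. Covariates were selected stepwise (entry P < .01, removal P < .001). Models were chosen by AIC, fit and precision.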

[2] = test system: subjects with moderate to severe RA; conditions: cited from earlier work
[3] = test system: subjects with moderate to severe atopic dermatitis; conditions: week 16, placebo 23%, cited from earlier work
[4] = 7.5, 15, 30 mg once daily, 16 weeks; cited from earlier work
[5] = test system: subjects with moderate to severe atopic dermatitis; experiment: Phase 2b dose‐ranging study, observed efficacy in week 16; type: in vivo, human; conditions: week 16, NRI
[6] = cited from earlier work
[7] = type: in vivo, human; conditions: steady state, median (5th to 95th percentiles), model‐predicted
Method in brief: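 Plasma exposures at steady state over a dosing interval (median, 5th–95th percentiles) were predicted by a 2-compartment population-PK model for the oral extended-release once-daily regimens. Absorption was mixed zero- and first-order with a lag time. Sparse samples from weeks 2 and 4 (predose) and weeks 8, 12 and 16 (any time) were assayed by validated LC-MS.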

[8] = test system: moderate to severe atopic dermatitis; conditions: phase 3 studies; cited from earlier work
[9] = 15 mg once daily extended‐release

Cmin ([7]; 7.5 mg once daily extended‐release): 2.0 (0.56‐6.2) ng/mL
Cmax [7, 9]: 41.2 (27.7‐65.8) ng/mL
Cmin [7, 9]: 2.7 (1.2‐11.3) ng/mL
Cmin ([7]; 30 mg once daily extended‐release): 6.6 (2.1‐22.1) ng/mL
Molecule: CC[C@@H]1CN(C(=O)NCC(F)(F)F)C[C@@H]1c1cnc2cnc3[nH]ccc3n12 [upadacitinib]
Emax, probability of achieving EASI‐75 [1]: 5.35 (17% ^a )
Emax, probability of achieving EASI‐90 [1]: 6.2 (13% ^a )
Emax, probability of achieving IGA 0/1 [1]: 5.78 (12% ^a )
Estimated increase in the percentage of subjects achieving ACR 20/50/70 responses or DAS‐28 low disease activity and clinical remission, 30 mg once daily compared with 15 mg once daily exposures [2]: < 5%
Mean improvement in EASI from baseline ([3]; 7.5 mg once daily): 39%
Mean improvement in EASI from baseline ([3]; 15 mg once daily): 62%
Mean improvement in EASI from baseline ([3]; 30 mg once daily): 74%
Dose relationship for serious infections or overall incidence of adverse events [4]: no dose relationship was observed
Dose‐limiting safety events [4]: No dose‐limiting safety events were observed
Observed percentage of subjects achieving EASI‐75 ([5]; 7.5 mg once daily): [29] %
Observed percentage of subjects achieving EASI‐90 ([5]; 7.5 mg once daily): [14] %
Observed percentage of subjects achieving IGA 0/1 ([5]; 7.5 mg once daily): [14] %
Observed percentage of subjects achieving EASI‐90 ([5]; 15 mg once daily): [26] %
Observed percentage of subjects achieving IGA 0/1 ([5]; 15 mg once daily): [31] %
Observed percentage of subjects achieving EASI‐90 ([5]; 30 mg once daily): [50] %
Observed percentage of subjects achieving IGA 0/1 ([5]; 30 mg once daily): [50] %
Oral bioavailability of the extended‐release tablet relative to the same dose of the immediate‐release formulation [6]: 76%
Dose proportionality of plasma exposure ([6]; over the evaluated dose range across clinical studies): approximately dose proportional
Accumulation with repeated dosing ([6]; twice daily immediate‐release or once daily extended‐release): no significant accumulation

Molecule: dupilumab
Patients who achieved no or almost no disease activity [8]: < 40%
